Source: paper PMC2222990 (The Journal of General Physiology, 1999)
Values belong to the compound of their own block, whether it stands above or below them.

What was measured:
[1] = biological target: T1, rat olfactory CNG channels (Rattus norvegicus, UniProt Q00195); assay type: biochemical; conditions: n = 10 patches
T1 sequence (Q00195 1-664): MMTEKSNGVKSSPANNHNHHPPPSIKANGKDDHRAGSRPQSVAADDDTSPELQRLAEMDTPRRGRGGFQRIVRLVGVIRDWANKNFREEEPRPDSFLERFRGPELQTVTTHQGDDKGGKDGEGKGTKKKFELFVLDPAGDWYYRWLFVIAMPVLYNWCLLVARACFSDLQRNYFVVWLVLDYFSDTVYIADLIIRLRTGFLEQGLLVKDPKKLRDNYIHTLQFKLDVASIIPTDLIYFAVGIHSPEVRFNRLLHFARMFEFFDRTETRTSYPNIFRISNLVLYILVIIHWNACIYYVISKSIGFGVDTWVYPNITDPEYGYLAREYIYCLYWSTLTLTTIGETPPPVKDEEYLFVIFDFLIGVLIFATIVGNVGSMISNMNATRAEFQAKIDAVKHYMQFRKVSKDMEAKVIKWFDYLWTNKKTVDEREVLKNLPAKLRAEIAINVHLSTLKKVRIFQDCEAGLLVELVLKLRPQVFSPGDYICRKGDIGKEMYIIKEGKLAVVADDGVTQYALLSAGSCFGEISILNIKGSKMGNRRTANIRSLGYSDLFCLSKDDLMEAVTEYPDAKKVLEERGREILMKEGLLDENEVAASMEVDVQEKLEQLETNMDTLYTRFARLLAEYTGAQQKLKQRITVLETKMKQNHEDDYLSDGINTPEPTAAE

[2] = biological target: T2, bovine rod photoreceptor CNG channel α subunit (Bos taurus, UniProt Q00194); experiment: Inside-out patch clamp of rod CNG channels expressed in Xenopus oocytes; assay type: biochemical; conditions: for effect on cGMP sensitivity (K 1/2 for cGMP): 10 μM genistein, 10 μM lavendustin A, 25 μM erbstatin
T2 sequence (Q00194 1-690): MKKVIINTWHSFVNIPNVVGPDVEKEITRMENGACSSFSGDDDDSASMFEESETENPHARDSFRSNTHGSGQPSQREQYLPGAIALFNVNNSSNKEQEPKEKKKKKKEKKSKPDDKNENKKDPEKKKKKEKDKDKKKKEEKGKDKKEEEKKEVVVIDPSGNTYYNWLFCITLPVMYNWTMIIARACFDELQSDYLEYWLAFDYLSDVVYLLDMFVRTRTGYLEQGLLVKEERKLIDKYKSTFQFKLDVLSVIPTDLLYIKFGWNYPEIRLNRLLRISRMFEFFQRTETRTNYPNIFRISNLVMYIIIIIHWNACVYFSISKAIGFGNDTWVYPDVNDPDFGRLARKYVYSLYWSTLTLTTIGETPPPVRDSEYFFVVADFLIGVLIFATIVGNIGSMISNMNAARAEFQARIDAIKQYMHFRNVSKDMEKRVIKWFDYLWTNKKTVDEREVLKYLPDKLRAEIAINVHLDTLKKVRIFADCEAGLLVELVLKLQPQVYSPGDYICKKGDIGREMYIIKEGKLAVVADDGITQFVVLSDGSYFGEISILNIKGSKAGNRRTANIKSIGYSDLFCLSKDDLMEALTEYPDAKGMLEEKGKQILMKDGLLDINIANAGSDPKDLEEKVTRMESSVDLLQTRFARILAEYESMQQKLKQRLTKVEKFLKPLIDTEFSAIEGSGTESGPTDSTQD
In short: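 Inside-out patches from Xenopus oocytes 2–7 d after injection (vitelline membrane removed), 21–24°C, held at −75 mV. Pipette/bath solution: 115 mM NaCl, 5 mM EGTA, 1 mM EDTA, 10 mM HEPES, pH 7.5. Test compound preapplied 1 min to closed channels (±100 μM erbstatin) at 1 or 10 min after excision, or applied at steady state; then 2 mM cGMP. Currents normalized to Imax; Ki, Hill coefficient and cGMP K1/2 (4–5 cGMP levels) fitted to Hill equation; mean ± SEM.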

[3] = test system: native CNG channels from salamander rod outer segments; experiment: Inside-out patches with native CNG channels from rod outer segments; assay type: biochemical, tiger salamanders (Ambystoma tigrinum); conditions: 100 μM genistein
rod CNG channel = conditions: ref Fodor et al., 1997a; cited from earlier work
[4] = 100 μM genistein, preexposure 1 min, 2 mM cGMP

effect on rat olfactory CNG channels [1]: no effect | effect on rod CNG channels (maximal current) ([2]; saturating cGMP): no effect
Structure (SMILES): O=c1c(-c2ccc(O)cc2)coc2cc(O)ccc12 [daidzein]

effect on cGMP sensitivity (K 1/2 for cGMP) ([2]; in the presence of ATP): increase in cGMP sensitivity
Structure (SMILES): O=CN/C=C/c1cc(O)ccc1O [erbstatin]

effect on rat olfactory CNG channels [1]: no effect | time course of inhibition [2]: > 30 s | residual current, % of maximal CNG current ([2]; 100 μM genistein with 100 μM erbstatin present): 20% | residual current (fraction of total current with normal rapid activation) [2, 4]: 4.5% | steady state current elicited by cGMP [2, 4]: 40 % of control | residual current, % of maximal CNG current ([2]; 100 μM genistein, without erbstatin): < 5% | voltage dependence of inhibition ([2]; 100 μM genistein, saturating cGMP): voltage-independent | time constant of slow current activation by cGMP ([2]; 100 μM genistein, single exponential fit): 10.6 s | Ki ([2]; K i for genistein inhibition of CNG current activation by cGMP, in the presence of 1 mM ATP): 10.6 ± 1.3 µM | Ki ([2]; apparent affinity of genistein for the rod channel, closed to activated channels): 5 to 80 µM | K i values at 1 versus 10 min after patch excision ([2]; closed channels, residual current): do not differ | extent of inhibition of steady state (fully activated) CNG current ([2]; high genistein concentrations (e.g., 1 mM)): incomplete | Hill coefficient for genistein inhibition ([2]; in the absence of ATP): 1.9 ± 0.2 | effect on cGMP sensitivity (K 1/2 for cGMP) ([2]; in the absence of ATP): no effect | Hill coefficient for genistein inhibition ([2]; in the presence of ATP): 2.0 ± 0.2 | effect on cGMP sensitivity (K 1/2 for cGMP) ([2]; in the presence of ATP): increase in cGMP sensitivity | inhibition at 100 µM ([2]; read-out: inhibition of closed channels, 100 μM genistein, without erbstatin): > 95% | extent of inhibition of closed channels ([2]; saturating genistein (>100 μM)): complete inhibition | time constant of inhibition of closed CNG channels ([2]; single exponential fit, data not shown): 8.9 s | time required to recover from genistein inhibition ([2]; unpublished observations): > 60 s
Structure (SMILES): O=c1c(-c2ccc(O)cc2)coc2cc(O)cc(O)c12 [genistein]
effect on cGMP-activated current of native channels [3]: reduced the magnitude of the cGMP-activated current and slowed the activation kinetics

effect on cGMP sensitivity (K 1/2 for cGMP) ([2]; in the presence of ATP): increase in cGMP sensitivity
Structure (SMILES): O=C(O)c1cc(N(Cc2ccccc2O)Cc2cc(O)ccc2O)ccc1O [lavendustin A]

Structure (SMILES): CCCCNc1ccc(C(=O)OCCN(C)C)cc1 [tetracaine]
time of block (rod CNG channel): < 100 ms
